Measurements published in article PMC5159310 (Bioorganic & medicinal chemistry letters, 2016).
Positions of bridges follow the written chain, without caps; N, C: chain ends. Non-standard residues stand in square brackets, D forms with d. Residues, ends and D or L forms follow the SMILES beside them. Nle = CCCC[C@H](N)C(=O)O

Tests used:
[1] = Metabolic stability; format: in vitro ADME; settings: rat, plasma
[2] = molecular target: bradykinin receptors (BRs); assay: Radioligand competition assay using [3H]BK in rat brain membranes; format: binding; settings: for BR, [3H]BK IC50 / BR, [3H]BK Log[IC50] / IC50: rat brain membranes, pH 6.8, [3H]BK; for BR, [3H]BK Log[IC50]: logarithmic value (negative); for IC50: read-out: BR, [3H]BK IC50
Summary of the method: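 Competitive binding against [3H]BK in rat brain membranes at pH 6.8. Non-specific binding was defined with 10 μM kallidin. Data came from at least two independent experiments run in duplicate. IC50 was derived by nonlinear least-squares regression and also reported as a logarithmic value.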

Row | half-life [1] [min] | Compound | BR, [3H]BK IC50 [2] | BR, [3H]BK Log[IC50] [2] | IC50 [2] [nM] | further results
1 | < 60 | CCCC[C@H](NC(=O)[C@H](CCCCN)NC(=O)[C@@H]1CCCN1C(=O)[C@H](CCCCN)NC(=O)[C@@H](N)CCCC)C(=O)N[C@@H](CCCCN)C(=O)O [ligand 1, H-Nle-Lys-Pro-Lys-Nle-Lys-OH] (H-[Nle]KPK[Nle]K-OH) |  |  |  | 
2 | > 300 | CC[C@H](C)[C@@H]1NC(=O)[C@H](CCCNC(=N)N)NC(=O)[C@H](CC(C)C)NC(=O)[C@H](Cc2ccccc2)NC(=O)CC[C@@H](C(=O)N[C@@H](CCCCN)C(=O)O)NC(=O)[C@H](CCCNC(=N)N)NC1=O [ligand 5, c^N,6[Phe-Leu-Arg-Ile-Arg-Glu]-Lys-OH] (FLRIREK-OH; lactam N-6 (inferred)) |  |  |  | 
3 |  | H-c^1,5(-CH2CH2-)[Ala-Lys-Pro-Lys-Ala]-Lys-OH (AKPKA; not fully specified; -CH2CH2- dicarba bridge 1,5; C-terminal Lys; printed: Ala-Lys-Pro-Lys-Ala) [ligand 3] | no competition |  |  | 
4 |  | H-c^1,5(-cisCH=CH-)[Ala-Lys-Pro-Lys-Ala]-Lys-OH (AKPKA; not fully specified; cis-CH=CH- dicarba bridge 1,5; C-terminal Lys; printed: Ala-Lys-Pro-Lys-Ala) [ligand 2] | no competition |  |  | 
5 |  | c^N,5[Leu-Arg-Ile-Arg-Glu]-Lys-OH (LRIREK-OH; lactam N-5; SMILES CC[C@H](C)[C@@H]1NC(=O)[C@H](CCCNC(=N)N)NC(=O)[C@H](CC(C)C)NC(=O)CC[C@@H](C(=O)N[C@@H](CCCCN)C(=O)O)NC(=O)[C@H](CCCNC(=N)N)NC1=O) [ligand 7] |  | −5.82+0.09 | 1510 | reduction of affinity at the BRs (fold) ([2]; compared with linear ligand 4): 22 fold
6 |  | c^N,6[Lys-Leu-Arg-Ile-Arg-Glu]-Lys-OH (KLRIREK-OH; lactam N-6; SMILES CC[C@H](C)[C@@H]1NC(=O)[C@H](CCCNC(=N)N)NC(=O)[C@H](CC(C)C)NC(=O)[C@H](CCCCN)NC(=O)CC[C@@H](C(=O)N[C@@H](CCCCN)C(=O)O)NC(=O)[C@H](CCCNC(=N)N)NC1=O) [ligand 6] |  | −6.52+0.15 | 302 | 
